Results on 15 compounds are retold here after ChEMBL document CHEMBL1152584, “Synthesis of heteroaromatic tropeines and heterogeneous binding to glycine receptors” (Bioorg Med Chem, 2009).

Test [1] addresses T1, Glycine receptor subunit alpha-1 (Rattus norvegicus) (UniProt P07727).
T1 sequence (whole entry): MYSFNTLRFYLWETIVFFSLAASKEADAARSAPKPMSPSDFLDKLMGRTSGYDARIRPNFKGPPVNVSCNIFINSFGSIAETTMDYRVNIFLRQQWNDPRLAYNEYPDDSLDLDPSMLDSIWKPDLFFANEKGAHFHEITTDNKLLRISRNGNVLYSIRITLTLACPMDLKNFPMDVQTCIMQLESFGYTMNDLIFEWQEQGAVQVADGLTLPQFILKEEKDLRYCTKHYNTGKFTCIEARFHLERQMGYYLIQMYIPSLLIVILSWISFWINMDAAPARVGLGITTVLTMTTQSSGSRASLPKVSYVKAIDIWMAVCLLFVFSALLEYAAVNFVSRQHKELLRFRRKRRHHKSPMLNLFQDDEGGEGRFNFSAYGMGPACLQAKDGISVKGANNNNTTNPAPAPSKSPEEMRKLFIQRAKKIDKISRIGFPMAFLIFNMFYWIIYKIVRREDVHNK
The experiment in a line: Selectivity ratio of IC50 for GlyR low affinity site to IC50 for GlyR high affinity site in Wistar rat spinal cord.

Test [2] deals with T2, Glycine receptor subunit alpha-1 (Rattus norvegicus, UniProt P07727).
T2 sequence (P07727 whole entry): T1 sequence (whole entry)
The experiment in a line: Displacement of [3H]strychnine from GlyR in Wistar rat spinal cord by scintillation spectrometry. In short, it runs like this:
(§1)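 Duplicate aliquots filtered, washed with ice-cold buffer, counted by scintillation. Nonspecific binding defined with 2 mM glycine. IC50 and Hill slope from nonlinear sigmoidal fitting. Two-site fits used pooled data, chosen by F test.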

Test [3] addresses T2, Glycine receptor subunit alpha-1. The experiment in a line: Displacement of [3H]strychnine from GlyR high affinity site in Wistar rat spinal cord by scintillation spectrometry. An outline of the steps:
as §1

Test [4] has the same target. The experiment in a line: Displacement of [3H]strychnine from GlyR low affinity site in Wistar rat spinal cord by scintillation spectrometry. An outline of the steps:
as §1
For orientation: Loss of bound radioactivity is the signal in a displacement assay; it reports binding, not function.

The target of test [5] is T3, 5-hydroxytryptamine receptor 3A (Rattus norvegicus, UniProt P35563).
T3 sequence (P35563 whole entry): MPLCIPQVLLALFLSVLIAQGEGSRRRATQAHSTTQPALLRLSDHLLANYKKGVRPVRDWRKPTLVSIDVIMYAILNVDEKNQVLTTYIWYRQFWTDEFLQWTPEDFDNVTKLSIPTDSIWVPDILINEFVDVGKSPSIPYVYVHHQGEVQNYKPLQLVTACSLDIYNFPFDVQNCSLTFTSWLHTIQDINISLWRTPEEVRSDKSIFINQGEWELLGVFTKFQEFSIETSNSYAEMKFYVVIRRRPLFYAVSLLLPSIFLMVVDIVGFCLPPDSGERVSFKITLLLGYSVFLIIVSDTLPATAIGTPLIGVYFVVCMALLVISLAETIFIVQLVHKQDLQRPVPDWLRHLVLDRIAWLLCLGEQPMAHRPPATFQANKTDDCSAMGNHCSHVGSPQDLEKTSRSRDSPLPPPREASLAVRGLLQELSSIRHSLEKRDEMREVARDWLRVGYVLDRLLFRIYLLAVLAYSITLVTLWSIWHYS
The experiment in a line: Displacement of [3H]granisectron from 5HT3 receptor in Wistar rat forebrain. In short, it runs like this: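 Crude membranes from male rat forebrain (cortex + hippocampus), homogenized in 10 mM HEPES/140 mM NaCl pH 7.5, centrifuged, washed, frozen; thawed and spun before use. Incubated with 0.2 nM [3H]granisetron at 0 °C for 2.5 h. Nonspecific binding defined with 10 µM granisetron.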

For test [6], the target named is T2, Glycine receptor subunit alpha-1. The experiment in a line: Displacement of [3H]strychnine from GlyR in Wistar rat spinal cord by scintillation spectrometry in presence of 10 uM glycine. In short, it runs like this:
as §1

Test [7] shares this target. The experiment in a line: Displacement of [3H]strychnine from GlyR high affinity site in Wistar rat spinal cord by scintillation spectrometry in presence of 10 uM glycine. In short, it runs like this:
as §1

The target is the same in test [8]. The experiment in a line: Displacement of [3H]strychnine from GlyR low affinity site in Wistar rat spinal cord by scintillation spectrometry in presence of 10 uM glycine. In short, it runs like this: as §1

Structures are written as SMILES. A value given as a limit tells only on which side of the number the result lay.

Regarding `O=C(O[C@H]1C[C@H]2CC[C@@H](C1)N2)c1cccnc1`, the Ratio IC50 in test [1] was 1. In test [2], the IC50 was 100 nM.
With `CN1[C@@H]2CC[C@H]1C[C@@H](OC(=O)c1cnc3ccccc3c1)C2`, the figures for the half-maximal inhibitory concentration (IC50) in test [3], in test [2] and in test [4] were 72.4 nM, 1910 nM and 5500 nM, respectively. Besides, the Ratio IC50 in test [1] is 76.
For `O=C(O[C@H]1C[C@H]2CC[C@@H](C1)N2)c1ccc[nH]1`, the Ratio IC50 in test [1] was determined as 1. Further, the IC50 in test [2] is 129 nM.
As for `CN1[C@@H]2CC[C@H]1C[C@@H](OC(=O)c1cccs1)C2`, the IC50 is 89.1 nM in test [3], 1910 nM in test [2] and 4270 nM in test [4]. The Ratio IC50 in test [1] turned out to be 47.
Take `O=C(O[C@H]1C[C@H]2CC[C@@H](C1)N2)c1cc2ccccc2[nH]1`: the Ratio IC50 in test [1] was 1. The half-inhibitory concentration (IC50) was 234 nM in test [2] and 32 nM in test [5].
For the compound `CN1[C@@H]2CC[C@H]1C[C@H](OC(=O)c1cc3ccccc3[nH]1)C2`, the IC50 in test [3] was 60.3 nM; in test [2] it was 4680 nM; in test [4] it was 7940 nM. Also, the Ratio IC50 in test [1] amounted to 133.
On the same counts, the results for `CN1[C@@H]2CC[C@H]1C[C@@H](OC(=O)c1ccco1)C2` are 50.1 nM, 5620 nM, 10000 nM and 200.
`O=C(O[C@H]1C[C@H]2CC[C@@H](C1)N2)c1cnc2ccccc2c1`: the Ratio IC50 in test [1] worked out at 1. Also, the IC50 in test [2] was 166 nM.
On to `Cn1c(C(=O)O[C@H]2C[C@H]3CC[C@@H](C2)N3)cc2ccccc21`, for which the IC50 in test [3] was 11.5 nM; in test [6], 70.8 nM; in test [7], 1.07 nM; in test [2] it was 33.9 nM; in test [4] it was 126 nM; in test [8], 135 nM. This compound also showed an IC50 in test [5] of 25 nM. Moreover, in test [1], the Ratio IC50 turned out to be 11.
Take `O=C(O[C@H]1C[C@H]2CC[C@@H](C1)N2)c1ccco1`: the Ratio IC50 in test [1] was determined as 1. This compound gave a concentration for half-maximal inhibition (IC50) in test [2] of 79.4 nM.
Consider `CN1[C@@H]2CC[C@H]1C[C@@H](OC(=O)c1cc3ccccc3n1C)C2`, for which the 50% inhibitory concentration (IC50) in test [3] is 10.2 nM; in test [2], 1580 nM; in test [4], 2400 nM; in test [5] it was 18 nM. In test [1], the Ratio IC50 came to 240.
`CN1[C@@H]2CC[C@H]1C[C@@H](OC(=O)c1ccc[nH]1)C2`: the IC50 was 33.9 nM in test [3], 11200 nM in test [2] and 20900 nM in test [4]. The Ratio IC50 in test [1] amounted to 615.
In the case of `CN1[C@@H]2CC[C@H]1C[C@@H](OC(=O)c1cccn1C)C2`, in test [1], the Ratio IC50 is above 1. In test [2], this compound had a concentration for half-maximal inhibition (IC50) of 7590 nM.
For the compound `CN1[C@@H]2CC[C@H]1C[C@@H](OC(=O)c1cccnc1)C2`, the IC50 in test [3] was 58.9 nM; in test [2], 4270 nM; in test [4] it was 22900 nM. Also, the Ratio IC50 in test [1] turned out to be 390.
Take `O=C(O[C@H]1C[C@H]2CC[C@@H](C1)N2)c1cccs1`: in test [1], the Ratio IC50 worked out at 1. Besides, the IC50 in test [2] is 41.7 nM.

A word on the IC50: it is the point on the concentration scale where inhibition reaches its midpoint.
